Data set [1] concerns HCT-116. The experiment in a line: Antiproliferative activity against human HCT-116 cells assessed as reduction in cell growth upto 10 uM measured after 6 days by propidium iodide staining based analysis. The data set is classed as functional. The note with it: time 6.0 day. In outline: (§1)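 ATCC-sourced lines grown without antibiotics; 1,000 cells/well in 1% FBS medium, refed ±drug on days 1 and 4 over a 6-day course. On day 7, propidium iodide (10 μg/mL in D-PBS) read after 30 min for nonviable cells, plate frozen at -80°C 2 h, thawed and reread; proliferative index = postfreeze minus prefreeze signal.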

For data set [2], the system named is RXF 393. The data set can be described thus: Antiproliferative activity against human RXF 393 cells assessed as reduction in cell growth upto 10 uM measured after 6 days by propidium iodide staining based analysis. The note with it: time 6.0 day. It is filed as functional. The essentials: as §1
In data set [3] the target is Mitogen-activated protein kinase 1 (Homo sapiens) (UniProt P28482). The experiment in a line: Inhibition of MAPK1 (unknown origin) at 1 micromol/L relative to control. The following applies: dose 1.0 µmol/L. In outline:
(§2)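 Upstate Kinase Profiler panel at 1 μmol/L drug, run per provider; data expressed as percent of kinase activity without drug.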

In data set [4] the test system is U-87 MG. The data set can be described thus: Antiproliferative activity against human U-87 MG cells assessed as reduction in cell growth upto 10 uM measured after 6 days by propidium iodide staining based analysis. The note with it: U-87MG ATCC, time 6.0 day. It is filed as functional. In outline: as §1
The target in data set [5] is Glycogen synthase kinase-3 beta (Homo sapiens) (UniProt P49841). The experiment in a line: Inhibition of GSK3beta phosphorylation at serine 9 residue in human HCT-116 cells at 1 micromol/L by Western blotting analysis. The note with it: dose 1.0 µmol/L, time <= 4.0 hrs, TDE = time-dependent effect. The data set is classed as cell-based. The essentials:
(§3)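 Cultured tumor cells treated with 1 μmol/L drug; lysates in cell extraction buffer with protease inhibitors, western blotted with phospho-specific antibodies (pGSK3β Ser9, pAKT Thr308, phospho-ERK) alongside total GSK3β/AKT.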

Data set [6] relates to BT-549. The data set can be described thus: Antiproliferative activity against human BT-549 cells assessed as reduction in cell growth upto 10 uM measured after 6 days by propidium iodide staining based analysis. The data set is classed as functional. The note with it: time 6.0 day. The essentials:
as §1

The subject of data set [7] is TK-10. The data set can be described thus: Antiproliferative activity against human TK-10 cells assessed as reduction in cell growth upto 10 uM measured after 6 days by propidium iodide staining based analysis. It is filed as functional. The following applies: time 6.0 day. In outline: as §1
In data set [8] the target is Protein kinase C zeta type (Homo sapiens) (UniProt Q05513). The experiment in a line: Inhibition of PKCzeta (unknown origin) at 1 micromol/L relative to control. The note with it: dose 1.0 µmol/L. The essentials:
(§4)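 Commercial kinase profiler panel run to the provider's protocol, with the compound tested at 1 µmol/L. Activity is expressed as percent of kinase activity without compound.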

The target of data set [9] is Proto-oncogene tyrosine-protein kinase Src (Homo sapiens) (UniProt P12931). The data set can be described thus: Inhibition of c-SRC (unknown origin) at 1 micromol/L relative to control. The note with it: dose 1.0 µmol/L. In outline:
as §4

Data set [10] has as its system HOP-62. The experiment in a line: Antiproliferative activity against human HOP-62 cells assessed as reduction in cell growth upto 10 uM measured after 6 days by propidium iodide staining based analysis. The data set is classed as functional. The following applies: time 6.0 day. In outline:
as §1

Data set [11] has as its system HCT-116. The experiment in a line: Induction of apoptosis in human HCT-116 cells assessed as increase in oligonucleosomal fragmentation at 1 to 4 micromol/L incubated for 48 hrs by ELISA method. The data set is classed as functional, cell-based. The note with it: dose 1-4 µmol/L. The essentials: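 Oligonucleosomal fragmentation by Cell Death Detection ELISA-plus; 5,000 cells/well in 1% FBS medium, treated 48 h (range studied 0.1–10 μmol/L); absorbance normalized to control-treated cells to give nucleosomal enrichment factor.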
(In an ELISA, binding on a coated surface is turned into a signal by an enzyme label.)

The target of data set [12] is Serine/threonine-protein kinase AKT (Homo sapiens) (UniProt P31751+Q9Y243+P31749). The data set can be described thus: Inhibition of AKT phosphorylation at Thr308 residue in human HCT-116 cells at 1 micromol/L upto 4 hrs by Western blotting analysis. The following applies: dose 1.0 µmol/L. The data set is classed as cell-based. In outline:
as §3
Background: Immunoblotting shows a protein as a band on a membrane.

The subject of data set [13] is OVCAR-5. The data set can be described thus: Antiproliferative activity against human OVCAR-5 cells assessed as reduction in cell growth upto 10 uM measured after 6 days by propidium iodide staining based analysis. It is filed as functional. The note with it: time 6.0 day. In outline:
as §1

Data set [14] concerns ACHN. The data set can be described thus: Antiproliferative activity against human ACHN cells assessed as reduction in cell growth upto 10 uM measured after 6 days by propidium iodide staining based analysis. The data set is classed as functional. The following applies: time 6.0 day. In outline: as §1
Data set [15] in a line: Plasma concentration in athymic nude mouse xenografted with human HCT-116 cells at 75 mg/kg, po administered twice daily measured after 30 mins by LC-MS analysis. The data set is classed as ADME, organism-based. In outline: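 Female athymic nude mice, 6–8 weeks old, received 5 million HCT116 cells s.c. in the flank in 1:1 serum-free medium and matrigel (n = 9 per group). Dosing began at a group mean tumor volume of 100 mm³: 75 mg/kg twice daily by gavage, suspended in 10% acacia in water. Plasma was taken on days 1 and 21 at 0.5–12 h post-dose and measured by LC-MS/MS.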
In general terms: A xenograft is tissue or cells of one species grown in another, often human tumour cells in immunodeficient mice.

In data set [16] the target is Protein kinase C epsilon type (Homo sapiens, UniProt Q02156). The experiment in a line: Inhibition of recombinant human PKCepsilon using myelin basic protein as substrate incubated for 60 mins in presence of […] and ATP by microbeta scintillation counter analysis. The essentials:
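Recombinant human PKCε at 719 pmol/L. Myelin basic protein substrate at 0.25 mg/mL. 30 µmol/L ATP plus 32P-ATP. Started with enzyme, 60 min at room temperature, H3PO4 quench. Phosphocellulose filter capture, scintillation counting. 10-point series 1–2,000 nmol/L. IC50 from three-variable logistic fit.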

For data set [17], the target named is RAC-alpha serine/threonine-protein kinase (Homo sapiens) (UniProt P31749). The experiment in a line: Inhibition of PKBalpha (unknown origin) at 1 micromol/L relative to control. The following applies: dose 1.0 µmol/L. In outline: as §4
In data set [18] the target is Platelet-derived growth factor receptor alpha (Homo sapiens) (UniProt P16234). The experiment in a line: Inhibition of PDGFRalpha (unknown origin) at 1 micromol/L relative to control. The following applies: dose 1.0 µmol/L. In outline: as §4
Data set [19] addresses Inhibitor of nuclear factor kappa-B kinase subunit beta (Homo sapiens) (UniProt O14920). The experiment in a line: Inhibition of IKKbeta (unknown origin) at 1 micromol/L relative to control. The note with it: dose 1.0 µmol/L. The essentials: as §2
Data set [20] deals with Protein kinase C alpha type (Homo sapiens) (UniProt P17252). The data set can be described thus: Inhibition of PKCalpha (unknown origin) at 1 micromol/L relative to control. The following applies: dose 1.0 µmol/L. In outline:
as §4

Molecules are shown by their SMILES. The source made the active and inactive calls. The calls are words filed in the database; no cut-off is given here.

From ChEMBL document CHEMBL5715938, “The protein kinase Cbeta-selective inhibitor, Enzastaurin (LY317615.HCl), suppresses signaling through the AKT pathway, induces apoptosis, and suppresses growth of human colon cancer and glioblastoma xenografts” (Cancer Res, 2005) come the findings set out here.

As usually defined, the IC50 is the concentration that gives 50% inhibition.

Sequence of Platelet-derived growth factor receptor alpha (Homo sapiens) (P16234 whole entry): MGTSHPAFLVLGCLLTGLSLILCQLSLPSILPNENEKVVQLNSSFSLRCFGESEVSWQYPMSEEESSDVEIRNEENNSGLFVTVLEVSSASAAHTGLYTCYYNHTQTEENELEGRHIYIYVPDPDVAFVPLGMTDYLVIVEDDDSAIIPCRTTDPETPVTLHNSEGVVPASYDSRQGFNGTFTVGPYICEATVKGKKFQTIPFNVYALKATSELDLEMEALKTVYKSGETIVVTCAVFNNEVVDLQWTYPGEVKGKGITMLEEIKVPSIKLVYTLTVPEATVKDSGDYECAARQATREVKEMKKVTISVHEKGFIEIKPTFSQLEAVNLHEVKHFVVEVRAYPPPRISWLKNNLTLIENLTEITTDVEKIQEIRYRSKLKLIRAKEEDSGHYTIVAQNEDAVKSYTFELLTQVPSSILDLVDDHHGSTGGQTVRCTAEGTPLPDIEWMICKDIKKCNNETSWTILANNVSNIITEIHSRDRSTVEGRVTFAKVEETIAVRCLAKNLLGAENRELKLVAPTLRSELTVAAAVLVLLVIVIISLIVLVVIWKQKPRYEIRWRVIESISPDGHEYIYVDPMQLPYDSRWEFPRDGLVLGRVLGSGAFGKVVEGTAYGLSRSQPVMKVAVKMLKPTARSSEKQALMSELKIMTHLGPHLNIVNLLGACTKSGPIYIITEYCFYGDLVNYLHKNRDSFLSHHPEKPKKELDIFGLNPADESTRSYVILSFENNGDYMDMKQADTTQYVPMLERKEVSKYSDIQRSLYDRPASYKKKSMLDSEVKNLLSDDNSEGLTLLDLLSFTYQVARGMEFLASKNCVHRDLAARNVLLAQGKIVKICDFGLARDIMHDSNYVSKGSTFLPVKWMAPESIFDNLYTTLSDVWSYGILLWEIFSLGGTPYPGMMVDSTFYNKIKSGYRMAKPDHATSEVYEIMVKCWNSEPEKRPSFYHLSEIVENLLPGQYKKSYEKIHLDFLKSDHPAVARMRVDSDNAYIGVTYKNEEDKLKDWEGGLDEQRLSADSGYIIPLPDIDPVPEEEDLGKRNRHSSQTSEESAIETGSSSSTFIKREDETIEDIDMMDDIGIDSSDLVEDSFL
Sequence of Proto-oncogene tyrosine-protein kinase Src (Homo sapiens) (P12931 2-536 limits assumed): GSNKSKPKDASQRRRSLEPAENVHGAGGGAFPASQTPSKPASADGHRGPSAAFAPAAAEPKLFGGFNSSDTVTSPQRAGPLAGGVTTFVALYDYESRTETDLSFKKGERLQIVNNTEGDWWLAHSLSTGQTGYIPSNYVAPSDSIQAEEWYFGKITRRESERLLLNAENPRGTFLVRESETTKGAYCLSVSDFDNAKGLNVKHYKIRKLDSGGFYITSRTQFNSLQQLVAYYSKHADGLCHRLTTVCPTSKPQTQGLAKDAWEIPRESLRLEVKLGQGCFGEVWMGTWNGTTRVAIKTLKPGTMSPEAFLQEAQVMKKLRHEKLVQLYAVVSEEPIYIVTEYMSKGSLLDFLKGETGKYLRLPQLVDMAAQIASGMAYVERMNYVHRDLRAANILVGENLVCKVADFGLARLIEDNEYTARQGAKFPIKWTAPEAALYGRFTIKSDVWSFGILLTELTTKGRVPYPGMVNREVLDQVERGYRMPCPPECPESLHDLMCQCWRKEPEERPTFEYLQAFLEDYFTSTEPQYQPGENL
Sequence of Protein kinase C epsilon type (Q02156 whole entry): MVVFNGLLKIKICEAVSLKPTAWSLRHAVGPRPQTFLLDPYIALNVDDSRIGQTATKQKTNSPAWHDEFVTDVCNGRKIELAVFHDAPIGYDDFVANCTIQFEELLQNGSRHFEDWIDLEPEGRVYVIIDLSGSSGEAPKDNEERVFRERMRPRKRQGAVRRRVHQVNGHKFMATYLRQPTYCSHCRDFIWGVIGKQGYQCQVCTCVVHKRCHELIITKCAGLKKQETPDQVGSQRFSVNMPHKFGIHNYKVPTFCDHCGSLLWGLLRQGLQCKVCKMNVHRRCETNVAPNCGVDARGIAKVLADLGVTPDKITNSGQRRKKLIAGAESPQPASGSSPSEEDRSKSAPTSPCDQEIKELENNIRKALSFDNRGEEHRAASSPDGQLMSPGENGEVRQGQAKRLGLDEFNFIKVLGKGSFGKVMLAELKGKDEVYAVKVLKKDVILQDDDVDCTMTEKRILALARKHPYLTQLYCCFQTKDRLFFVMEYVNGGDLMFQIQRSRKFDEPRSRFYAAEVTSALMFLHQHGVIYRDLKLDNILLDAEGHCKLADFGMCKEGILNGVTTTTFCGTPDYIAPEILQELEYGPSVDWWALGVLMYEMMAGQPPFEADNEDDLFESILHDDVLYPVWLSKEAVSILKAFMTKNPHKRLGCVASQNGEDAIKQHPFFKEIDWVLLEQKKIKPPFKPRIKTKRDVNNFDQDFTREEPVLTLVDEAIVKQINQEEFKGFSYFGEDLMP
Sequence of Glycogen synthase kinase-3 beta (Homo sapiens) (P49841 whole entry, looked up): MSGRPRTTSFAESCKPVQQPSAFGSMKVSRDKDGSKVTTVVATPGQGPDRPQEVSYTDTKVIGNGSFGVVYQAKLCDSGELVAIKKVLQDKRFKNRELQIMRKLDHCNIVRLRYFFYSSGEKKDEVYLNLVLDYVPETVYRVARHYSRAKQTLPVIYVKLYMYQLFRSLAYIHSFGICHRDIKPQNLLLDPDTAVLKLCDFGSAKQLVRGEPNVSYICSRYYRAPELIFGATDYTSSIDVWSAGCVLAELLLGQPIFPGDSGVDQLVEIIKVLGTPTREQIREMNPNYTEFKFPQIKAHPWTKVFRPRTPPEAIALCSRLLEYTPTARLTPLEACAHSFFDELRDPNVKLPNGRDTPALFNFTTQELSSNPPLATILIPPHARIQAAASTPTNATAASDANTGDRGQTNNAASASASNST
Sequence of Protein kinase C zeta type (Homo sapiens) (Q05513 whole entry): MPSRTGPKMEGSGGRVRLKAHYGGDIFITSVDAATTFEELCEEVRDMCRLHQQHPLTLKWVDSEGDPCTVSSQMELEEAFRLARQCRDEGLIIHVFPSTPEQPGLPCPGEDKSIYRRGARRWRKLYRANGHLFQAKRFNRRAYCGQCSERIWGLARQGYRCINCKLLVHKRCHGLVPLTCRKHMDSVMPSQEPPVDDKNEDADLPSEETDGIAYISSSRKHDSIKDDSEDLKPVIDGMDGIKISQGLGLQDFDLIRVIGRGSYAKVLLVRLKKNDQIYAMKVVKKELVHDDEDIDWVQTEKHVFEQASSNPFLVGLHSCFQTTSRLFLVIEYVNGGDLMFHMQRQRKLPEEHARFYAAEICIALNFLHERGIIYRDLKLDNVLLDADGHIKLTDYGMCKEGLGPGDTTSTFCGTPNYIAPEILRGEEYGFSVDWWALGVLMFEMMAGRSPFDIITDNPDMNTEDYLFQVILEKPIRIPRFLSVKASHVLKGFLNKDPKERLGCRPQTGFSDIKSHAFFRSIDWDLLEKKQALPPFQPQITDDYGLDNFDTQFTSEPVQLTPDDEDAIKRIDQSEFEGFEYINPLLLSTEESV
Sequence of Mitogen-activated protein kinase 1 (Homo sapiens) (P28482 whole entry): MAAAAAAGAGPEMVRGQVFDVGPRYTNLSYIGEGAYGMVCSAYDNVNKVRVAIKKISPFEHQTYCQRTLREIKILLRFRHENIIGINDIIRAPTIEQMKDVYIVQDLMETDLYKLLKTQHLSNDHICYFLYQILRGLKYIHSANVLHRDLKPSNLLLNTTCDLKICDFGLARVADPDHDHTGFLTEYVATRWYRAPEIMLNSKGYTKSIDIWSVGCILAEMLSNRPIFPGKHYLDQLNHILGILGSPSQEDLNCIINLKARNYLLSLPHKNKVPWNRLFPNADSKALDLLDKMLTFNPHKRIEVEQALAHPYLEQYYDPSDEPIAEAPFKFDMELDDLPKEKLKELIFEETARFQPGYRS
Sequence of RAC-alpha serine/threonine-protein kinase (Homo sapiens) (P31749 whole entry): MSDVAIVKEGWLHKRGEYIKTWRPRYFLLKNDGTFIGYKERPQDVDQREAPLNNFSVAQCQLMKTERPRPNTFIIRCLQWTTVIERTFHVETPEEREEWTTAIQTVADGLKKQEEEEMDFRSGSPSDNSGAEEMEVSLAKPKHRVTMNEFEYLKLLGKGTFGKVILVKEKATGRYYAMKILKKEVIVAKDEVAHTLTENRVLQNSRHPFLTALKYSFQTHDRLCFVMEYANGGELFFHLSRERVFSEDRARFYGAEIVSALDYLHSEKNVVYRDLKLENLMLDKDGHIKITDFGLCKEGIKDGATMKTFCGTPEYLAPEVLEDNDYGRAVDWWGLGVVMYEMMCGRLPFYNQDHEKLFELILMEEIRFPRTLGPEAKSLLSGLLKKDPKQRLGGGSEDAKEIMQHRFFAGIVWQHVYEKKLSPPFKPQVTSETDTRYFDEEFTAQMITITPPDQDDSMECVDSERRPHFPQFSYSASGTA

With `Cl.Cn1cc(C2=C(c3cn(C4CCN(Cc5ccccn5)CC4)c4ccccc34)C(=O)NC2=O)c2ccccc21` [ENZASTAURIN HYDROCHLORIDE], the result in data set [1], in [4] and in [11] was Active. For the same molecule, the result in data set [2], in data set [6], in data set [7], in data set [10], in data set [13] and in data set [14] was inactive. The % control activity came out at 114% in data set [3]; 47% in data set [8]; 101% in [9]; 75% in [17]; 86% in [18]; 116% in [19]. Further, in data set [20], the % control activity worked out at 23%. The inhibition entry in data set [5] is “Tde”. In addition, the inhibition entry in [12] is “Active”. In [15], the concentration at 0.5 h was roughly 2000 nM. Also, the IC50 in data set [16] stood at 110 nM.
